Source: PubChem (several laboratories)
Most compounds without a hit are left out; they make up all but 2.1% or so of the library.
LMPTP block: blocks human LMPTP phosphatase. P24666. recombinant LMPTP-A, OMFP fluorogenic substrate, fluorescence intensity. inhibition, % at 20 µM. actives 0.22% (n = 360,000);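 active = compounds that cut the enzyme signal by at least half of the control window in the single-dose screen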
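Test system – LMPTP-A enzyme · Amount – LMPTP-A at 0.625 nM final in the reaction · Buffer or medium – Bis-Tris pH 6.0, DTT, detergent · Reagent – OMFP 400 µM · Doses – single 20 µM dose · Schedule – reaction 50 min, room temperature, dark · Detection – fluorescence intensity of OMFP turnover product · Evaluation – percent inhibition versus substrate-only and uninhibited controls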
STEP inh: STEP (human) phosphatase inhibition; inhibition, % at 20 µM; recombinant STEP, OMFP fluorogenic substrate, fluorescence; P54829; actives 0.25% (n = 360,000);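 active = inhibition at 20 µM, scaled per plate between control wells, above about 37%, limit read from the data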
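material = STEP tyrosine phosphatase | reagent = fluorogenic phosphatase substrate OMFP at 25 µM final | doses = single compound dose of 20 µM, 1% DMSO final | schedule = 20 min reaction, room temperature, in the dark | measured by = fluorescence, 480/540 nm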
SUMO1-SIM PPI: modulators of human SUMO1-mediated protein-protein interactions | P63165 | SUMO1 binding to a labelled peptide, TR-FRET, 1 h | inhibition, % at 20 µM | actives 0.33% (n = 360,000) | AID 602429; in the data active = inhibition above about 37%
Scp1 inh: Scp-1 (human) phosphatase inhibition; AID 493091; inhibition, % at 20 µM; Recombinant Scp1, phosphopeptide, malachite green phosphate absorbance; actives 0.88% (n = 340,000); Q9GZU7;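 active = inhibition above about 50% at 20 µM, limit read from the data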
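Material: truncated SCP-1 phosphatase (76-261aa) / Buffer or medium: 50 mM Tris acetate pH 5.5, 0.005% Tween-20, 10 mM MgCl2 / Compound dosing: one concentration, 20 µM, with 1.0% DMSO / Incubation: 45 min room-temperature reaction, 5 min colour, 30 min stabiliser / Detection: colorimetric free-phosphate detection, absorbance 630 nm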
GRK2 inh: human GRK2 inhibition via aptamer displacement. inhibition of aptamer binding, % at 10 µM. bead flow cytometry, FAM-aptamer displacement from GRK2. actives 0.59% (n = 330,000). P25098;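 active = inhibition of aptamer binding above 40%, roughly 3 SD of noise, on plates passing a quality check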;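 also: median bead fluorescence of bound FAM aptamer so fluorescent compounds give negative values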
DNMT1 block: DNMT1 (human) enzyme inhibition. P26358. DNMT1 molecular beacon, Hinp1I cleavage, fluorescence. inhibition (reported as % activation of signal), % at 10 µM. actives 0.83% (n = 360,000). AID 588458; in the data active = inhibition above about 50%
GRK2 inh confirm: confirmation of human GRK2 inhibitors displacing RNA aptamer; shares compounds with GRK2 inh; bead-bound GRK2, FAM-aptamer displacement, flow cytometry; aptamer displacement, % at 10 µM; actives 4% (n = 2,000); AID 504451;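 active = aptamer displacement above 40%, near three times the noise of non-fluorescent compounds, on plates passing quality checks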;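 also: negative values mostly reflect intrinsic compound fluorescence rather than true enhancement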
Aptamer quench SP: quenches fluorescent RNA aptamer, GRK2 hit artifact; shares compounds with GRK2 inh; Carboxyfluorescein RNA aptamer on beads, flow cytometry quenching; hits give low values; fluorescence response (% of DMSO), % at 10 µM; 2,000 tested, under 10 active;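 active = compounds that quench the bead-bound fluorescent RNA probe, cutting fluorescence to under half of the solvent control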;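 also: counterscreen run without GRK2 so only probe quenching by compound is measured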
GRK2 CP2: human GRK2 inhibition confirmation, cherry pick 2; shares compounds with GRK2 inh; bead-bound GRK2, FAM-aptamer displacement, flow cytometry; inhibition of aptamer binding, % at 10 µM; 360 tested, under 10 active;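 active = inhibition of aptamer binding above 40%, about triple the noise seen with nonglowing compounds, on plates passing quality control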;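 also: negative values mostly come from compounds that fluoresce themselves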
FAM quench CP2: quenches fluorescent RNA aptamer, GRK2 hit artifact. shares compounds with GRK2 inh. carboxyfluorescein RNA aptamer beads, flow cytometry quenching; hits give low values. fluorescence response vs DMSO, % at 10 µM. 360 tested, under 10 active;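 active = response vs DMSO under 50%, meaning signal dropped by over half, treated as fluorescence quencher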;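 also: labelled aptamer on streptavidin beads without GRK2 as a quench counter-screen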
Of the large screens only hits and unclear results are named; the others gave an inactive call (follow-up assays come after a bar, where shown).

COC(=O)c1ccccc1Oc1cc(C(F)(F)F)nc(-c2ccccn2)n1	none
COc1ccc(OC)c(NC(=O)COC(=O)c2c3c(nc4ccccc24)CCCC3)c1	GRK2 inh 73.0 | GRK2 inh confirm inactive | Aptamer quench SP inactive
CC1CCN(c2ccc([N+](=O)[O-])cn2)CC1	GRK2 inh 55.0 | GRK2 CP2 inactive | FAM quench CP2 inactive
CC(=O)N1CCc2cc(S(=O)(=O)CCC(=O)NCc3cccs3)ccc21	none | GRK2 CP2 inactive | FAM quench CP2 inactive
Cc1ccc(NC(=O)c2cc(N3C(=O)CCC3=O)ccc2N2CCOCC2)cc1	none
O=C1c2c(-c3ccc(Br)cc3)noc2CCN1Cc1cn(C2CCCC2)nn1	none (no result: STEP inh, Scp1 inh, GRK2 inh, DNMT1 block)
CCN(CC(=O)NCc1cccs1)C(=O)Cc1ccc(C)c(C)c1	none
O=C(NCc1ccccc1F)C1CCCN(S(=O)(=O)c2ccc(-n3cnnn3)cc2)C1 (stereo not given)	none | GRK2 inh confirm inactive | Aptamer quench SP inactive
CC(=O)N1CCc2cc(C(=O)CN3CCN(c4ccccc4F)CC3)ccc21	none
CSc1nc(C)c(C(=O)C[n+]2ccccc2)cc1C#N	GRK2 inh 94.0 | GRK2 inh confirm inactive | Aptamer quench SP inactive
CC(Sc1ccc([N+](=O)[O-])cn1)C(=O)Nc1nccs1 (stereo not given)	none
COc1ccc([C@@H]2CC=C(C(=O)O)[C@H](c3ccc(Cl)cc3)N2S(=O)(=O)c2ccc(Cl)cc2)cc1	GRK2 inh 49 | GRK2 inh confirm inactive | Aptamer quench SP inactive
COc1cc(-c2nc(-c3ccc(NC(=O)c4ccc(Br)o4)cc3)no2)cc(OC)c1OC	GRK2 inh 82.0 | GRK2 inh confirm inactive | Aptamer quench SP inactive
O=C1C=C(O)c2cccc3cccc1c23	GRK2 inh 100.0 | GRK2 inh confirm inactive | Aptamer quench SP inactive
O=C(Nc1cccc(-c2ccc(N3CCOCC3)nn2)c1)c1ccc(Cl)cc1	none | GRK2 inh confirm inactive | Aptamer quench SP inactive
CCOc1ccc(Oc2ccc(NC(=O)[C@@H](NC(N)=O)[C@@H](C)CC)cc2)cc1	GRK2 inh 96 | GRK2 inh confirm inactive | Aptamer quench SP inactive
CCCCc1nnc(NC(=O)CCS(=O)(=O)c2ccc(Cl)cc2)s1	none | GRK2 inh confirm inactive | Aptamer quench SP inactive
NC(CCCCCP(=O)(c1ccccc1)c1ccccc1)C(=O)O (stereo not given)	GRK2 inh 87.0 (no result: LMPTP block, STEP inh, SUMO1-SIM PPI, DNMT1 block) | GRK2 inh confirm inactive | Aptamer quench SP inactive
O=C(Nc1ccccc1)N1CCCN(Cc2ccccc2F)C1	GRK2 inh 99.0 | GRK2 inh confirm inactive | Aptamer quench SP inactive
COCCNC(=O)c1ccccc1N(Cc1ccccc1)S(=O)(=O)c1ccc(C)cc1	none | GRK2 inh confirm inactive | Aptamer quench SP inactive
O=C(COc1ccc(Cl)cc1)Nc1cccc(-c2ccc(N3CCOCC3)nn2)c1	none | GRK2 inh confirm inactive | Aptamer quench SP inactive
O=[N+]([O-])c1ccc2nc(NS(=O)(=O)c3ccc(F)cc3)sc2c1	none
COc1ccc(CNC(=O)c2cc3c(=O)n4cccc(C)c4nc3n(CC3CCCO3)c2=N)cc1 (stereo not given)	none | GRK2 inh confirm inactive | Aptamer quench SP inactive
O=C(CNS(=O)(=O)c1ccc(Br)cc1)OCc1cc(=O)n2cc(Br)ccc2n1	none (no result: LMPTP block, STEP inh, SUMO1-SIM PPI, Scp1 inh, DNMT1 block)
O=C(CSc1ccc(-c2cccc([N+](=O)[O-])c2)nn1)NC1CCCC1	none
CCN(CC)CC#CCOC(c1ccccc1)c1ccccc1	GRK2 inh 79 | GRK2 inh confirm inactive | Aptamer quench SP inactive
COc1cc(/C=C2\SC(=S)N(C(C(=O)O)c3ccccc3)C2=O)cc(OC)c1OC (stereo not given)	none
Cc1cccc(N(Cc2ccccc2)C(=O)c2ccccc2S(C)(=O)=O)c1	none
Cc1cc(NC(=O)c2ccccc2C)n(-c2cccc(F)c2)n1	GRK2 inh 100.0 | GRK2 inh confirm inactive | Aptamer quench SP inactive
